Laboratory results reported in ChEMBL document CHEMBL4304745, “On the Process of Discovering Leads That Target the Heparin-Binding Site of Neutrophil Elastase in the Sputum of Cystic Fibrosis Patients” (J Med Chem, 2019).
Values belong to the molecule of their own block, whether it stands above or below them. Calls of active or inactive are those of the source. The rule behind the calls is not given here.

Legend:
[1] = molecular target: T1, Neutrophil elastase (Homo sapiens) (UniProt P08246); experiment: Inhibition of neutrophil elastase in cystic fibrosis patient-derived sputum up to 250 using S1384 as substrate measured after 2 hrs in presence of DNAse1 and 150 mM NaCl; type: tissue-based
T1 sequence (whole entry): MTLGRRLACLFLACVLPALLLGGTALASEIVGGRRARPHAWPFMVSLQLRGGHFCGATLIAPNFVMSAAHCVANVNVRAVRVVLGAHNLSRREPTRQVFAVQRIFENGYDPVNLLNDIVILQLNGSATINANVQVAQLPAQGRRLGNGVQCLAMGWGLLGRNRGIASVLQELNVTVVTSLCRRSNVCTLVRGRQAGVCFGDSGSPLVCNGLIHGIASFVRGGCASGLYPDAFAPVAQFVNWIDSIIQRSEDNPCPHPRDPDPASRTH

[2] = molecular target: T1, Neutrophil elastase (Homo sapiens); experiment: Inhibition of neutrophil elastase in cystic fibrosis patient-derived sputum at 2 mM using S1384 as substrate measured after 2 hrs in presence of DNAse1 and 150 mM NaCl; type: tissue-based
In short: (§1)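 Sputum from cystic fibrosis patients is cleared of insoluble debris by centrifugation and treated with DNase. HNE activity is then read by chromogenic substrate hydrolysis across increasing compound concentrations, up to about 2 mM.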

[3] = test system: Plasma; experiment: Anticoagulant activity in human plasma assessed as effect on prothrombin time at 855 uM measured after 5 mins; type: ADME, cell-free
In short: (§2)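 APTT and PT recorded in human plasma with compound present at concentrations up to 855 µM. The read-out is the change in clotting time relative to untreated plasma.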

[4] = species: Homo sapiens; experiment: Selectivity ratio of IC50 for thrombin (unknown origin) to IC50 for human neutrophil elastase
[5] = molecular target: Coagulation factor X (Homo sapiens, UniProt P00742); experiment: Inhibition of factor 10a (unknown origin) using spectrozyme as substrate preincubated for 5 mins followed by substrate addition
[6] = molecular target: Coagulation factor XI (Homo sapiens, UniProt P03951); experiment: Inhibition of factor 11a (unknown origin) using S-2366 as substrate preincubated for 5 mins followed by substrate addition
[7] = test system: Plasma; experiment: Anticoagulant activity in human plasma assessed as effect on activated partial thromboplastin time at 855 uM measured after 5 mins; type: ADME, cell-free; in short: as §2
[8] = molecular target: T1, Neutrophil elastase (Homo sapiens); experiment: Inhibition of neutrophil elastase in cystic fibrosis patient-derived sputum using S1384 as substrate measured after 2 hrs in presence of DNAse1 and 150 mM NaCl; type: tissue-based; in short: as §1
[9] = molecular target: T1, Neutrophil elastase (Homo sapiens); experiment: Inhibition of neutrophil elastase in cystic fibrosis patient-derived sputum at 2 mM using S1384 as substrate measured after 2 hrs in presence of DNAse1 and 400 mM NaCl; type: tissue-based; in short: as §1
[10] = molecular target: T2, Cathepsin G (Homo sapiens, UniProt P08311); experiment: Inhibition of human leukocyte cathepsin G using S7388 as substrate preincubated for 5 mins followed by substrate addition
T2 sequence (P08311 whole entry): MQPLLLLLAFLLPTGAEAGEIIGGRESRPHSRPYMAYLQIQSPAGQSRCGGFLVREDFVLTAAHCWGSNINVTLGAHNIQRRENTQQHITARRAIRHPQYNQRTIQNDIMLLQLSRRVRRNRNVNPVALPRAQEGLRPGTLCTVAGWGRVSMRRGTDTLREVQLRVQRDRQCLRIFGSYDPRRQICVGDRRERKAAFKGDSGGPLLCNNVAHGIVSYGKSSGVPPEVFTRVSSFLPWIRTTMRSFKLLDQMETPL

[11] = molecular target: T1, Neutrophil elastase (Homo sapiens); experiment: Inhibition of human neutrophil elastase assessed as reduction in elastin-congo red hydrolysis preincubated for 30 mins followed by elastin-congo red addition measured after 48 hrs
In short: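 Elastin-congo red hydrolysis by HNE at pH 8. Congo red released by elastin degradation is quantified by absorbance at 497 nm. Run in triplicate; error bars are one standard deviation.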

[12] = species: Homo sapiens; experiment: Selectivity ratio of IC50 for factor 11 (unknown origin) to IC50 for human neutrophil elastase
[13] = molecular target: Prothrombin (Homo sapiens, UniProt P00734); experiment: Inhibition of thrombin (unknown origin) using spectrozyme as substrate preincubated for 5 mins followed by substrate addition
[14] = species: Homo sapiens; experiment: Selectivity ratio of IC50 for factor 10a (unknown origin) to IC50 for human neutrophil elastase
[15] = species: Homo sapiens; experiment: Selectivity ratio of IC50 for plasmin (unknown origin) to IC50 for human neutrophil elastase
[16] = Solubility of the compound in water; type: physicochemical
[17] = molecular target: T1, Neutrophil elastase (Homo sapiens); experiment: Mixed type inhibition of human neutrophil elastase assessed as decrease in Vmax for substrate at 1000 uM using varying levels of S1384 as substrate by Michaelis-Menten plot analysis relative to control
[18] = molecular target: Plasminogen (Homo sapiens, UniProt P00747); experiment: Inhibition of plasmin (unknown origin) using spectrozyme as substrate preincubated for 5 mins followed by substrate addition
[19] = molecular target: T1, Neutrophil elastase (Homo sapiens); experiment: Inhibition of neutrophil elastase in cystic fibrosis patient-derived sputum 2 mM using S1384 as substrate measured after 2 hrs; type: tissue-based
[20] = molecular target: T1, Neutrophil elastase (Homo sapiens); experiment: Mixed type inhibition of human neutrophil elastase assessed as increase in Km for substrate at 1000 uM using varying levels of S1384 as substrate by Michaelis-Menten plot analysis relative to control
[21] = molecular target: T3, Myeloblastin (Homo sapiens, UniProt P24158); experiment: Inhibition of human neutrophil proteinase 3 using M4765 as substrate preincubated for 5 mins followed by substrate addition
T3 sequence (P24158 whole entry): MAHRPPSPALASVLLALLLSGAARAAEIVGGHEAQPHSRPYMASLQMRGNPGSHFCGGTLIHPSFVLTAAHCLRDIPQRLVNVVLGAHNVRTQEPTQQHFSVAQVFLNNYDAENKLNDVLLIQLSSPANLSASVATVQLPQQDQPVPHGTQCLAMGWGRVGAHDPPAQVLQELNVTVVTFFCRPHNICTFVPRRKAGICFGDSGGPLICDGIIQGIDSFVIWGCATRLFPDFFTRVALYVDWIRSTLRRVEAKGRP

[22] = molecular target: T4, Neutrophil elastase (Homo sapiens, UniProt P08246); experiment: Inhibition of human neutrophil elastase using S1384 as substrate preincubated for 5 mins followed by substrate addition
T4 sequence (P08246 whole entry): T1 sequence (whole entry)

[23] = test system: Plasma; experiment: Anticoagulant activity in human plasma assessed as concentration required to double the prothrombin time measured after 5 mins; type: ADME, cell-free
In short: (§3)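 Clotting times (APTT and PT) measured in human plasma over a range of compound concentrations. The value is the concentration needed to double each clotting time.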

[24] = test system: Plasma; experiment: Anticoagulant activity in human plasma assessed as concentration required to double the activated partial thromboplastin time measured after 5 mins; type: ADME, cell-free; in short: as §3
[25] = compound: O=c1cc(-c2ccc(OS(=O)(=O)O)cc2)oc2cc(OS(=O)(=O)O)cc(OCc3cccc(COc4cc(OS(=O)(=O)O)cc5oc(-c6ccc(OS(=O)(=O)O)cc6)cc(=O)c45)n3)c12; experiment: Mixed type inhibition of human neutrophil elastase assessed as Km for substrate at 1000 uM using varying levels of S1384 as substrate by Michaelis-Menten plot analysis (reference value: 650 +/- 24 uM)
[26] = compound: O=c1cc(-c2ccc(OS(=O)(=O)O)cc2)oc2cc(OS(=O)(=O)O)cc(OCc3cccc(COc4cc(OS(=O)(=O)O)cc5oc(-c6ccc(OS(=O)(=O)O)cc6)cc(=O)c45)n3)c12; experiment: Mixed type inhibition of human neutrophil elastase assessed as Vmax for substrate at 1000 uM using varying levels of S1384 as substrate by Michaelis-Menten plot analysis (reference value: 40.1 +/- 0.5 mAU/min)
[27] = compound: O=c1cc(-c2ccc(OS(=O)(=O)O)cc2)oc2cc(OS(=O)(=O)O)cc(OCc3cccc(COc4cc(OS(=O)(=O)O)cc5oc(-c6ccc(OS(=O)(=O)O)cc6)cc(=O)c45)n3)c12; experiment: Mixed type inhibition of human neutrophil elastase assessed as Vmax for substrate at 500 uM using varying levels of S1384 as substrate by Michaelis-Menten plot analysis (reference value: 40.1 +/- 0.5 mAU/min)
[28] = compound: O=c1cc(-c2ccc(OS(=O)(=O)O)cc2)oc2cc(OS(=O)(=O)O)cc(OCc3cccc(COc4cc(OS(=O)(=O)O)cc5oc(-c6ccc(OS(=O)(=O)O)cc6)cc(=O)c45)n3)c12; experiment: Mixed type inhibition of human neutrophil elastase assessed as Km for substrate at 750 uM using varying levels of S1384 as substrate by Michaelis-Menten plot analysis (reference value: 650 +/- 24 uM)
[29] = compound: O=c1cc(-c2ccc(OS(=O)(=O)O)cc2)oc2cc(OS(=O)(=O)O)cc(OCc3cccc(COc4cc(OS(=O)(=O)O)cc5oc(-c6ccc(OS(=O)(=O)O)cc6)cc(=O)c45)n3)c12; experiment: Mixed type inhibition of human neutrophil elastase assessed as Km for substrate at 250 uM using varying levels of S1384 as substrate by Michaelis-Menten plot analysis (reference value: 650 +/- 24 uM)
[30] = compound: O=c1cc(-c2ccc(OS(=O)(=O)O)cc2)oc2cc(OS(=O)(=O)O)cc(OCc3cccc(COc4cc(OS(=O)(=O)O)cc5oc(-c6ccc(OS(=O)(=O)O)cc6)cc(=O)c45)n3)c12; experiment: Mixed type inhibition of human neutrophil elastase assessed as Km for substrate at 500 uM using varying levels of S1384 as substrate by Michaelis-Menten plot analysis (reference value: 650 +/- 24 uM)
[31] = compound: O=c1cc(-c2ccc(OS(=O)(=O)O)cc2)oc2cc(OS(=O)(=O)O)cc(OCc3cccc(COc4cc(OS(=O)(=O)O)cc5oc(-c6ccc(OS(=O)(=O)O)cc6)cc(=O)c45)n3)c12; experiment: Mixed type inhibition of human neutrophil elastase assessed as Vmax for substrate at 750 uM using varying levels of S1384 as substrate by Michaelis-Menten plot analysis (reference value: 40.1 +/- 0.5 mAU/min)
[32] = compound: O=c1cc(-c2ccc(OS(=O)(=O)O)cc2)oc2cc(OS(=O)(=O)O)cc(OCc3cccc(COc4cc(OS(=O)(=O)O)cc5oc(-c6ccc(OS(=O)(=O)O)cc6)cc(=O)c45)n3)c12; experiment: Mixed type inhibition of human neutrophil elastase assessed as Vmax for substrate at 250 uM using varying levels of S1384 as substrate by Michaelis-Menten plot analysis (reference value: 40.1 +/- 0.5 mAU/min)

Coagulation factor XI, sequence (P03951 19-387 limits assumed): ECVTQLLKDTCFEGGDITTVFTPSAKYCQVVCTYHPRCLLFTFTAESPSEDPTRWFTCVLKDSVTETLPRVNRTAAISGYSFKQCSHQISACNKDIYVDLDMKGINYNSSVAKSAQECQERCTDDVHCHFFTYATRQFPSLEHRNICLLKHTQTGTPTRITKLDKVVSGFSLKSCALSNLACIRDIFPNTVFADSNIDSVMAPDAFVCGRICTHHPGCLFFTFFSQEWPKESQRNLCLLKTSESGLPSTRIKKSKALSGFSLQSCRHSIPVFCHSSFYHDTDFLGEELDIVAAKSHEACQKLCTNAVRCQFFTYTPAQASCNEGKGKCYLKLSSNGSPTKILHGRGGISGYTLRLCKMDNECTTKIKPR
Coagulation factor XI, sequence (P03951 388-625 limits assumed): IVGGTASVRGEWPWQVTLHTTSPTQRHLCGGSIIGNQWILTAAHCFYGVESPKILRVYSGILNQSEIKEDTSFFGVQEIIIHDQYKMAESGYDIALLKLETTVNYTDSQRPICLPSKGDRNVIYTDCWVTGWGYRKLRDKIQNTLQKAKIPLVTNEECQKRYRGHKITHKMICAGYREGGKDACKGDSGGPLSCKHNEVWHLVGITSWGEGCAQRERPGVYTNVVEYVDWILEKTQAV
Plasminogen, sequence (P00747 97-580 limits assumed): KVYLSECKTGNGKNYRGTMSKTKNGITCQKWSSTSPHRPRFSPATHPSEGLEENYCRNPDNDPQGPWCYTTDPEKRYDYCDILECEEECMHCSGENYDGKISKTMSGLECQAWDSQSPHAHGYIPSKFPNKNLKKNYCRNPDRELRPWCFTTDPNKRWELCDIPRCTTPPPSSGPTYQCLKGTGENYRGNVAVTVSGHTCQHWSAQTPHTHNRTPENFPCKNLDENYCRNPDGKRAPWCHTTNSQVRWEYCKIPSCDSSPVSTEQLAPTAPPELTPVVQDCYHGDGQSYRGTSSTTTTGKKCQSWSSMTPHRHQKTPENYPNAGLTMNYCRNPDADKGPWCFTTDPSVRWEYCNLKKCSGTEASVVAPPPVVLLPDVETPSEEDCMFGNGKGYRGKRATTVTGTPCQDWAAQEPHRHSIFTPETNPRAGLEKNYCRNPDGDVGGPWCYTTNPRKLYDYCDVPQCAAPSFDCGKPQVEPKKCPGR
Plasminogen, sequence (P00747 581-810 limits assumed): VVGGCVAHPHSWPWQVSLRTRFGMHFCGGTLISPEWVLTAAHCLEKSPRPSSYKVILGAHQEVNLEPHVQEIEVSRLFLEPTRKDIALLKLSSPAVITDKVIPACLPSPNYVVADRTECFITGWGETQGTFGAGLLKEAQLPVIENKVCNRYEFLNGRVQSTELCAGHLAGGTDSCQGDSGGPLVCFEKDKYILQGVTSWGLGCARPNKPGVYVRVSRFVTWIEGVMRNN
Coagulation factor X, sequence (P00742 41-179 limits assumed): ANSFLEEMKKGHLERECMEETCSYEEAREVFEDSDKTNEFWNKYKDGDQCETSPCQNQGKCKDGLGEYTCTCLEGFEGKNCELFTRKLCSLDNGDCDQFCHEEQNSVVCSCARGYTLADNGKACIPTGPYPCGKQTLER
Coagulation factor X, sequence (P00742 235-488 limits assumed): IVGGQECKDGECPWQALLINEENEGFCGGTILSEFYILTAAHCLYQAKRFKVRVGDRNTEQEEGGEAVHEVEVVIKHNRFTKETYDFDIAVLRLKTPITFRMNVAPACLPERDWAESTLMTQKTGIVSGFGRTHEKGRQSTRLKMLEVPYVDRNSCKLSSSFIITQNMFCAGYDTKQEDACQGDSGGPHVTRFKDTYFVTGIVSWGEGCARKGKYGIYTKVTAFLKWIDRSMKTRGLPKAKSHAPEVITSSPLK

Molecule: O=c1cc(-c2ccc(OS(=O)(=O)[O-])cc2)oc2cc(OS(=O)(=O)[O-])cc(OCc3cccc(COc4cc(OS(=O)(=O)[O-])cc5oc(-c6ccc(OS(=O)(=O)[O-])cc6)cc(=O)c45)n3)c12.[Na+].[Na+].[Na+].[Na+]
inhibition [1]: inactive
inhibition [2]: 100%
Activity [3]: Non-Toxic
Ratio IC50 [4]: > 50
inhibition (INH) [5]: Active
inhibition (INH) [6]: Active
Activity [7]: Non-Toxic
inhibition [8]: Dose-dependent effect
inhibition [9]: Active
IC50 [10]: 1100 nM
inhibition [11]: Active
Ratio IC50 [12]: 28
inhibition (INH) [13]: Active
Ratio IC50 [14]: > 50
Ratio IC50 [15]: > 50
solubility [16]: > 10000 µg/mL
fold change (FC) [17]: 2.5
inhibition (INH) [18]: Active
inhibition [19]: inactive
fold change (FC) [20]: 3
IC50 [21]: 54 µM
IC50 [22]: 690 nM

Molecule: O=c1c(OS(=O)(=O)O)c(-c2ccc(OS(=O)(=O)O)c(OS(=O)(=O)O)c2)oc2cc(OS(=O)(=O)O)cc(OCc3ccc(COc4cc(OS(=O)(=O)O)cc5oc(-c6ccc(OS(=O)(=O)O)c(OS(=O)(=O)O)c6)c(OS(=O)(=O)O)c(=O)c45)cc3)c12
IC50 [22]: 230 nM

Molecule: O=C(OC[C@H]1O[C@@H](OC(=O)c2cc(OS(=O)(=O)[O-])c(O)c(OS(=O)(=O)[O-])c2)[C@H](OC(=O)c2cc(OS(=O)(=O)[O-])c(O)c(OS(=O)(=O)[O-])c2)[C@@H](OC(=O)c2cc(OS(=O)(=O)[O-])c(O)c(OS(=O)(=O)[O-])c2)[C@@H]1OC(=O)c1cc(OS(=O)(=O)[O-])c(O)c(OS(=O)(=O)[O-])c1)c1cc(OS(=O)(=O)[O-])c(O)c(OS(=O)(=O)[O-])c1.[Na+].[Na+].[Na+].[Na+].[Na+].[Na+].[Na+].[Na+].[Na+].[Na+] [sulfated pentagalloylglucoside]
inhibition [11]: Active
2PT [23]: 152 µM
2aPTT [24]: 49 µM
IC50 [22]: 40 nM

B1: Neutrophil elastase (Homo sapiens), P08246 (protein)
chain: T1 sequence (whole entry)
Km [25]: 1670 µM
Vmax [26]: 15.3 mAU/min
Vmax [27]: 30.3 mAU/min
Km [28]: 1220 µM
Km [29]: 908 µM
Km [30]: 788 µM
Vmax [31]: 19 mAU/min
Vmax [32]: 38.6 mAU/min

The remaining molecules from weak to strong by IC50 [22], led by results:

IC50 [22]: 157000 nM
Molecule: O=c1cc(-c2ccc(OS(=O)(=O)O)cc2)oc2cc(OS(=O)(=O)O)cc(OCc3cccc(COc4cc(OS(=O)(=O)O)cc5oc(-c6ccc(OS(=O)(=O)O)cc6)cc(=O)c45)c3)c12

IC50 [22]: 140 nM
Molecule: O=c1c(OS(=O)(=O)O)c(-c2ccc(OS(=O)(=O)O)c(OS(=O)(=O)O)c2)oc2cc(OS(=O)(=O)O)cc(OCCOc3cc(-c4oc5cc(OS(=O)(=O)O)cc(OCCOc6cc(OS(=O)(=O)O)cc7oc(-c8ccc(OS(=O)(=O)O)c(OS(=O)(=O)O)c8)c(OS(=O)(=O)O)c(=O)c67)c5c(=O)c4OS(=O)(=O)O)ccc3OS(=O)(=O)O)c12
